Data taken from ChEMBL document CHEMBL1154578, “Aminosterols from the dogfish shark Squalus acanthias” (2000).
Values after ≈ are worked out from the molar mass of the structure shown.

How the values were obtained:
Format in all cases: functional
[1] = system: Pseudomonas aeruginosa; experiment: Antimicrobial activity against Pseudomonas aeruginosa ATCC 27853
Method in brief: (§1)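 Broth microdilution MIC: log-phase microbes at (0.9-1.1) × 10⁵ cfu/mL in 0.5× trypticase soy broth, exposed to increasing amounts of aminosterol in microtiter plates, incubated at 37 °C for 18-24 h. Aminosterol starting solutions at 2 mg/mL in 250 mM sodium acetate, pH 6.6.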

[2] = system: Candida albicans; experiment: Antimicrobial activity against Candida albicans ATCC 90028; method in brief: as §1
[3] = system: Staphylococcus aureus; experiment: Antimicrobial activity against Staphylococcus aureus ATCC 29218; details: ATCC 29213, in the assay text read “ATCC 29213” for “ATCC 29218”; method in brief: as §1
[4] = system: Escherichia coli; experiment: Antimicrobial activity against Escherichia coli ATCC 25922; method in brief: as §1

SMILES | MIC [1] [µg/mL] | MIC [2] [µg/mL] | MIC [3] [µg/mL] | MIC [4] [µg/mL]
CC(COS(=O)(=O)O)C(=O)CC[C@@H](C)[C@H]1CC[C@H]2[C@@H]3[C@H](O)C[C@H]4C[C@@H](NCCCNCCCCN)CC[C@]4(C)[C@H]3CC[C@]12C (some centres not stated) | 128 (≈ 199 µM) | 32 (≈ 49.8 µM) | 8 (≈ 12.5 µM) | 128 (≈ 199 µM)
C=C(C)C(=O)CC[C@@H](C)[C@H]1CC[C@H]2[C@@H]3[C@H](O)C[C@H]4C[C@@H](NCCCNCCCCN)CC[C@]4(C)[C@H]3CC[C@]12C | 16 (≈ 29.4 µM) | 2 (≈ 3.68 µM) | 2 (≈ 3.68 µM) | 16 (≈ 29.4 µM)
CC(C)[C@](CO)(CC[C@@H](C)[C@H]1CC[C@H]2[C@@H]3[C@H](O)C[C@H]4C[C@@H](NCCCNCCCCN)CC[C@]4(C)[C@H]3CC[C@]12C)OS(=O)(=O)O | 16 (≈ 24.3 µM) | 32 (≈ 48.6 µM) | 2 (≈ 3.04 µM) | 8 (≈ 12.2 µM)
CC(CSCC(N)C(=O)O)C(=O)CC[C@@H](C)[C@H]1CC[C@H]2[C@@H]3[C@H](O)C[C@H]4C[C@@H](NCCCNCCCCN)CC[C@]4(C)[C@H]3CC[C@]12C (some centres not stated) | 256 (≈ 385 µM) | 128 (≈ 192 µM) | 8 (≈ 12 µM) | 256 (≈ 385 µM)
CC(COS(=O)(=O)O)[C@H](O)CC[C@@H](C)[C@H]1CC[C@H]2[C@@H]3[C@H](O)C[C@H]4C[C@@H](NCCCNCCCCN)CC[C@]4(C)[C@H]3CC[C@]12C (some centres not stated) | 32 (≈ 49.7 µM) | 16 (≈ 24.8 µM) | 4 (≈ 6.21 µM) | 128 (≈ 199 µM)

The next lines start with the values.

MIC [1] [µg/mL] | MIC [2] [µg/mL] | MIC [3] [µg/mL] | MIC [4] [µg/mL] | SMILES
16 (≈ 24.8 µM) | 32 (≈ 49.7 µM) | 8 (≈ 12.4 µM) | 16 (≈ 24.8 µM) | CC(C)[C@@H](CC[C@@H](C)[C@H]1CC[C@H]2[C@@H]3[C@H](O)C[C@H]4C[C@@H](NCCCNCCCCN)CC[C@]4(C)[C@H]3C[C@H](O)[C@]12C)OS(=O)(=O)O
16 (≈ 25.5 µM) | 16 (≈ 25.5 µM) | 1 (≈ 1.59 µM) | 4 (≈ 6.37 µM) | CC(C)[C@@H](CC[C@@H](C)[C@H]1CC[C@H]2[C@@H]3[C@H](O)C[C@H]4C[C@@H](NCCCNCCCCN)CC[C@]4(C)[C@H]3CC[C@]12C)OS(=O)(=O)O [SQUALAMINE]
4 (≈ 5.84 µM) | 4 (≈ 5.84 µM) | 1 (≈ 1.46 µM) | 1 (≈ 1.46 µM) | CC(C)[C@@H](CC[C@@H](C)[C@H]1CC[C@H]2[C@@H]3[C@H](O)C[C@H]4C[C@@H](NCCCNCCCCNCCCN)CC[C@]4(C)[C@H]3CC[C@]12C)OS(=O)(=O)O [TRODUSQUEMINE]
